Experimental data from ChEMBL document CHEMBL6092133, “Enhancing the therapeutic window for Spectinamide anti-tuberculosis Agents: Synthesis, Evaluation, and activation of phosphate prodrug 3408” (Bioorg Med Chem Lett, 2024).
Activity calls are given as the source filed them. The rule behind the calls is not given here.

How the values were obtained:
Bacterial 70S ribosome = test: Inhibition of ribosome-mediated protein synthesis in Mycobacterium smegmatis; format: subcellular, Mycolicibacterium smegmatis
[1] = Toxicity in Sprague-Dawley rat assessed as maximum tolerated dose administered via iv infusion for 5 mins; format: organism-based; details: in vivo
Summary of the method: (§1)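 Rats given single intravenous doses either as a bolus over 5 or 30 seconds or as a timed infusion (minutes, per line). The highest dose tolerated without acute toxicity was recorded as MTD in mg/kg.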

[2] = Toxicity in Sprague-Dawley rat assessed as maximum tolerated dose administered via iv infusion for 30 mins; format: organism-based; details: in vivo; summary of the method: as §1
[3] = Toxicity in Sprague-Dawley rat assessed as maximum tolerated dose administered as iv bolus injection for 5 sec; format: organism-based; details: in vivo; summary of the method: as §1
[4] = Toxicity in Sprague-Dawley rat assessed as maximum tolerated dose administered as iv bolus injection for 30 sec; format: organism-based; details: in vivo; summary of the method: as §1
[5] = Toxicity in Sprague-Dawley rat assessed as maximum tolerated dose administered via iv infusion for 15 mins; format: organism-based; details: in vivo; summary of the method: as §1
[6] = (§2) Prodrug conversion in male Sprague-Dawley rat assessed as AUC of 2-(5-chloropyridin-2-yl)-N-((2R,4R,4aS,5aR,6S,7S,8R,9S,9aR,10aS)-4a,7,9-trihydroxy-2-methyl-6,8-bis(methylamino)decahydro-2H-benzo[b]pyrano[2,3-e][1,4]dioxin-4-yl)acetamide at 10 mg/kg, iv administered as bolus injection and measured after 48 hrs by LC-MS/MS analysis; format: ADME, organism-based; details: in vivo
Summary of the method: (§3)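 Rats dosed once by 10 mg/kg i.v. bolus with either the parent spectinamide or the phosphate prodrug at an equivalent molar amount. Plasma parent-drug concentration-time profiles gave AUC, Cmax, clearance, Vss and terminal half-life, reported as mean ± spread.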

[7] = Prodrug conversion in rat plasma assessed as 2-(5-chloropyridin-2-yl)-N-((2R,4R,4aS,5aR,6S,7S,8R,9S,9aR,10aS)-4a,7,9-trihydroxy-2-methyl-6,8-bis(methylamino)decahydro-2H-benzo[b]pyrano[2,3-e][1,4]dioxin-4-yl)acetamide formation by measuring half-life at 0.1 to 1 microg/ml; format: ADME, cell-free; details: dose 0.1-1 µg/ml
Summary of the method: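 Prodrug incubated in vitro in fresh rat plasma. Appearance of the parent drug was followed over time to give a conversion half-life.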

[8] = Stability of compound in plasmaLyte A and milli-Q water mixture measured for >=6 hrs at room temperature by LC-MS/MS analysis; format: physicochemical; details: buffer
Summary of the method: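 Prodrug held in dosing vehicle alone at room temperature for at least 6 hours, with compound integrity monitored over time.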

[9] = as §2, with “half-life” for “AUC”; format: ADME, organism-based; details: in vivo; summary of the method: as §3
[10] = as §2, with “Cmax” for “AUC”; format: ADME, organism-based; details: in vivo; summary of the method: as §3
[11] = as §2, with “clearance” for “AUC”; format: ADME, organism-based; details: in vivo; summary of the method: as §3
[12] = as §2, with “volume of distribution at steady state” for “AUC”; format: ADME, organism-based; details: in vivo; summary of the method: as §3
[13] = test system: Mycobacterium tuberculosis; test: Antibacterial activity against Mycobacterium tuberculosis H37Rv by whole cell MIC assay; format: functional, organism-based
[14] = Cmax in male Sprague-Dawley rat at 10 mg/kg, iv administered as bolus injection and measured after 48 hrs by LC-MS/MS analysis; format: ADME, organism-based; details: in vivo; summary of the method: as §3
[15] = Volume of distribution at steady state in male Sprague-Dawley rat at 10 mg/kg, iv administered as bolus injection and measured after 48 hrs by LC-MS/MS analysis; format: ADME, organism-based; details: in vivo, read-out: Vdss; summary of the method: as §3
[16] = Half life in male Sprague-Dawley rat at 10 mg/kg, iv administered as bolus injection and measured after 48 hrs by LC-MS/MS analysis; format: ADME, organism-based; details: in vivo; summary of the method: as §3
[17] = AUC in male Sprague-Dawley rat at 10 mg/kg, iv administered as bolus injection and measured after 48 hrs by LC-MS/MS analysis; format: ADME, organism-based; details: in vivo; summary of the method: as §3
[18] = Clearance in male Sprague-Dawley rat at 10 mg/kg, iv administered as bolus injection and measured after 48 hrs by LC-MS/MS analysis; format: ADME, organism-based; details: in vivo; summary of the method: as §3

Which IC50 (Bacterial 70S ribosome) does the source give for `CN[C@@H]1[C@H](O)[C@H](NC)[C@H]2O[C@@]3(O)C(=O)C[C@@H](C)O[C@H]3O[C@@H]2[C@H]1O` [SPECTINOMYCIN] here?
The IC50 was 1080 nM.

For `CN[C@@H]1[C@H](O)[C@H](NC)[C@H]2O[C@]3(O)[C@H](O[C@@H]2[C@H]1O)O[C@H](C)C[C@H]3NC(=O)Cc1ccc(Cl)cn1`, which MTD at 5 min [1] is on record?
The MTD at 5 min was 100 mg/kg.

What about the MTD at 0.5 h [2] of the same compound?
Its MTD at 0.5 h is 300 mg/kg.

What about the MTD at 5 s [3] of the same compound?
Its MTD at 5 s is 75 mg/kg.

And the MTD at 0.5 min [4]?
The MTD at 0.5 min was 100 mg/kg.

And the MTD at 0.25 h [5]?
Its MTD at 0.25 h is 150 mg/kg.

Which AUC [6] does the source give for `CN[C@@H]1[C@H](O)[C@H](NC)[C@H]2O[C@]3(O)[C@H](O[C@@H]2[C@H]1O)O[C@H](C)C[C@H]3NC(=O)Cc1ccc(OP(=O)(O)O)cn1` here?
The AUC was 18500 ng·h/mL.

And the t1/2 [7]?
Its t1/2 is 19 min.

What about the Stability [8] of the same compound?
The Stability was “Stable”.

And the t1/2 [9]?
Its t1/2 is 23.4 min.

What about the Cmax [10] of the same compound?
The Cmax was 38900 ng/mL.

And the CL [11]?
Its CL is 9.1 mL/min/kg.

What about the IC50 (Bacterial 70S ribosome) of the same compound?
Its IC50 is 12200 nM.

What about the MTD at 5 s [3] of the same compound?
The MTD at 5 s was over 500 mg/kg.

And the Vdss [12]?
The Vdss was 0.322 L/kg.

What about the Activity [13] of the same compound?
Its Activity is “inactive”.

For `CN[C@@H]1[C@H](O)[C@H](NC)[C@H]2O[C@]3(O)[C@H](O[C@@H]2[C@H]1O)O[C@H](C)C[C@H]3NC(=O)Cc1ccc(O)cn1`, which Cmax [14] is on record?
The Cmax was 47000 ng/mL.

And the Vd [15]?
Its Vd is 0.494 L/kg.

And the half-life [16]?
Its half-life is 23.5 min.

And the AUC at 48 h [17]?
Its AUC at 48 h is 22000 ng·h/mL.

What about the MTD at 5 min [1] of the same compound?
Its MTD at 5 min is 350 mg/kg.

What about the IC50 (Bacterial 70S ribosome) of the same compound?
Its IC50 is 1790 nM.

What about the MTD at 5 s [3] of the same compound?
Its MTD at 5 s is 200 mg/kg.

And the MTD at 0.5 min [4]?
The MTD at 0.5 min was 200 mg/kg.

What about the clearance [18] of the same compound?
The clearance was 7.72 mL/min/kg.

And the MTD at 0.25 h [5]?
The MTD at 0.25 h was over 500 mg/kg.
